Columns and labels:
K562 = assay: Cytotoxicity against human K562 cells after 5 days by MTT assay; format: functional, cell-based; settings: K562, 120 h
Method in brief: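 K562 human chronic myelogenous leukemia cells were grown in antibiotic-free RPMI with 10% v/v FCS and plated at 40,000 cells/mL. Drug was dissolved in DMSO and serially diluted in medium, with a drug-free control. Plates were incubated 5 days at 37 °C in 5% CO2. MTT was added for 3 h and the formazan dissolved in DMSO. OD was read at 540 and 690 nm to derive the growth-inhibitory dose.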

Tubulin = Tubulin (Sus scrofa, UniProt P02554+P02550); assay: Inhibition of pig tubulin polymerization; format: protein assay
Method in brief: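 Porcine brain tubulin (11 mg/mL stock) was used in Mes buffer (0.1 M Mes, 1 mM EGTA, 0.5 mM MgCl2, pH 6.6) with GTP (5 mM stock) and drug in DMSO. The plate was prechilled 30 min at 4 °C. Absorbance at 350 nm was recorded at ambient temperature for 60 min against buffer+drug blanks. IC50 was taken graphically as percent of untreated control assembly.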

IC50 (Tubulin) [µM] | SMILES | IC50 (K562) [µM]
 | COc1ccc(Cn2nncc2-c2cc(OC)c(OC)c(OC)c2)cc1 | 8.66
 | COc1ccc(Cn2nncc2-c2cc(OC)c(OC)c(OC)c2)cc1Br | > 10
 | COc1ccc(Cn2nncc2-c2cc(OC)c(OC)c(OC)c2)cc1O | 1.83
 | COc1ccc(Cn2nncc2-c2cc(OC)c(OC)c(OC)c2)cc1[N+](=O)[O-] | > 10
> 20 | COc1ccc(Cn2nncc2-c2cc(OC)c(OC)c(OC)c2)cc1N | 0.73
 | COc1ccc(-c2cnnn2Cc2cc(OC)c(OC)c(OC)c2)cc1 | 5.56
 | COc1ccc(-c2cnnn2Cc2cc(OC)c(OC)c(OC)c2)cc1Br | > 10
 | COc1ccc(-c2cnnn2Cc2cc(OC)c(OC)c(OC)c2)cc1O | 0.53
 | COc1ccc(-c2cnnn2Cc2cc(OC)c(OC)c(OC)c2)cc1[N+](=O)[O-] | > 10
> 20 | COc1ccc(-c2cnnn2Cc2cc(OC)c(OC)c(OC)c2)cc1N | 0.38
 | COc1ccc(-n2cc(-c3cc(OC)c(OC)c(OC)c3)nn2)cc1Br | > 10
 | COc1ccc(-n2cc(-c3cc(OC)c(OC)c(OC)c3)nn2)cc1[N+](=O)[O-] | > 10
 | COc1ccc(-n2cc(-c3cc(OC)c(OC)c(OC)c3)nn2)cc1N | > 10
 | COc1ccc(-c2cn(-c3cc(OC)c(OC)c(OC)c3)nn2)cc1Br | > 10
 | COc1ccc(Cn2cc(-c3cc(OC)c(OC)c(OC)c3)nn2)cc1 | > 10
 | COc1ccc(Cn2cc(-c3cc(OC)c(OC)c(OC)c3)nn2)cc1Br | > 10
 | COc1ccc(Cn2cc(-c3cc(OC)c(OC)c(OC)c3)nn2)cc1O | > 10
 | COc1ccc(Cn2cc(-c3cc(OC)c(OC)c(OC)c3)nn2)cc1[N+](=O)[O-] | > 10
 | COc1ccc(Cn2cc(-c3cc(OC)c(OC)c(OC)c3)nn2)cc1N | > 10
 | COc1ccc(-c2cn(Cc3cc(OC)c(OC)c(OC)c3)nn2)cc1 | > 10
 | COc1ccc(-c2cn(Cc3cc(OC)c(OC)c(OC)c3)nn2)cc1Br | > 10
 | COc1ccc(-c2cn(Cc3cc(OC)c(OC)c(OC)c3)nn2)cc1O | > 10
 | COc1ccc(-c2cn(Cc3cc(OC)c(OC)c(OC)c3)nn2)cc1[N+](=O)[O-] | > 10
 | COc1ccc(-c2cn(Cc3cc(OC)c(OC)c(OC)c3)nn2)cc1N | > 10
 | COc1ccc(-c2cn(-c3cc(OC)c(OC)c(OC)c3)nn2)cc1 | > 10
 | COc1ccc(-n2cc(-c3cc(OC)c(OC)c(OC)c3)nn2)cc1 | > 10
> 20 | COc1ccc(-n2cc(-c3cc(OC)c(OC)c(OC)c3)nn2)cc1O | 3.2
 | COc1ccc(-c2cn(-c3cc(OC)c(OC)c(OC)c3)nn2)cc1O | > 10
 | COc1ccc(-c2cn(-c3cc(OC)c(OC)c(OC)c3)nn2)cc1[N+](=O)[O-] | > 10
> 20 | COc1ccc(-c2cn(-c3cc(OC)c(OC)c(OC)c3)nn2)cc1N | 

Source: ChEMBL document CHEMBL1221348, “1,2,3-triazole analogs of combretastatin A-4 as potential microtubule-binding agents” (Bioorg Med Chem, 2010)
